The source of these data is ChEMBL document CHEMBL1221204, “Spliceostatin A targets SF3b and inhibits both splicing and nuclear retention of pre-mRNA” (Nat Chem Biol, 2007).

Data set [1] has as its system HeLa. The data set can be described thus: Induction of p27 expression in human HeLa cells at 1 uM after 24 hrs by Western blotting. The data set is classed as functional, cell-based. The gist of the method:
(§1)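 HeLa S3 cells were grown in DMEM with 10% heat-inactivated FBS and treated for 24 h. Cells were sonicated in ice-cold pH 7.5 HEPES IP buffer with protease inhibitors. Extracts were separated by SDS-PAGE, blotted to PVDF and probed with anti-p16, anti-p21 and anti-p27 antibodies, with chemiluminescent detection.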

Data set [2] deals with HeLa. The data set can be described thus: Induction of p21 expression in human HeLa cells at 1 uM after 24 hrs by Western blotting. The class given is functional, cell-based. The method in brief:
as §1
(In western blotting, separated proteins are transferred to a membrane and probed.)

Data set [3] relates to HeLa. The data set can be described thus: Induction of p16 expression in human HeLa cells at 1 uM after 24 hrs by Western blotting. The data set is classed as functional, cell-based. The method in brief:
as §1

Data set [4] concerns HeLa. As to the kind of experiment: Induction of subcellular localization of SAP145 in SAP145-targeting siRNA-transfected human HeLa cells after 3 days. The class given is functional, cell-based.
Data set [5] relates to HeLa. The data set can be described thus: Induction of beta-actin expression in human HeLa cells at 100 ng/ml after 14 hrs by Western blotting. The data set is classed as functional, cell-based.
Data set [6] can be described thus: Half life of the compound in culture medium by HPLC analysis. The data set is classed as physicochemical.
Data set [7] addresses T1, Splicing factor 3B subunit 3 (Homo sapiens) (UniProt Q15393).
T1 sequence (whole entry): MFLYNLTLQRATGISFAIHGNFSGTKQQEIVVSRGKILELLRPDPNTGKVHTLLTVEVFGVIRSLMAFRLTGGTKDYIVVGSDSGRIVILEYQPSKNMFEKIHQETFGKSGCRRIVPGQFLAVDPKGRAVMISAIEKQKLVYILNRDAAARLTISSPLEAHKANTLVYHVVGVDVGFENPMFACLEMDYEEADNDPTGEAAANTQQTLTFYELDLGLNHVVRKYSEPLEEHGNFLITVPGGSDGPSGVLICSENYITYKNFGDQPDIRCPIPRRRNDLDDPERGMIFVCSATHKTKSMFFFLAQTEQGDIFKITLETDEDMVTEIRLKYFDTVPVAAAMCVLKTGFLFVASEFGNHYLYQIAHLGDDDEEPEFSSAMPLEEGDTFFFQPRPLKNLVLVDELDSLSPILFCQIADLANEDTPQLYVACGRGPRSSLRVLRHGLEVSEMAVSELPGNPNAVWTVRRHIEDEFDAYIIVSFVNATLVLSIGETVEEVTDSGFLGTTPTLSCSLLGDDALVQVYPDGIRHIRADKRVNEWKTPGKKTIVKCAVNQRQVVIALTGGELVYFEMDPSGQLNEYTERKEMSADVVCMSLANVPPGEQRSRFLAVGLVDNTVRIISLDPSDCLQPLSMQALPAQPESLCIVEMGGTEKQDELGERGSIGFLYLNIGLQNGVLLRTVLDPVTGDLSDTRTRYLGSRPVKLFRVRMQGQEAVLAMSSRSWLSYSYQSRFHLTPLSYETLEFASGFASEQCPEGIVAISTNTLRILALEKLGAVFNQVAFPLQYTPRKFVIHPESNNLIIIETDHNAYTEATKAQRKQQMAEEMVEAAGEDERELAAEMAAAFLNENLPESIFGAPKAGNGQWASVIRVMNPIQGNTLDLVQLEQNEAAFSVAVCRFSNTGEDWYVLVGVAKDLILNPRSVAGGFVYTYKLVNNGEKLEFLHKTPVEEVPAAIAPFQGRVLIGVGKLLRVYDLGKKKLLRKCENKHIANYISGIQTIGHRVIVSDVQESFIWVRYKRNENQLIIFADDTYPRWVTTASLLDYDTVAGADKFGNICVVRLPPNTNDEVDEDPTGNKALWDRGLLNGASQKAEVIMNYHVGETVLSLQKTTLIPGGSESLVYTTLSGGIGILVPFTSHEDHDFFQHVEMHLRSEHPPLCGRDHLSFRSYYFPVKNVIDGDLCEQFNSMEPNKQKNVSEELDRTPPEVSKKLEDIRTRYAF
The data set can be described thus: Binding affinity to SAP130 in human HeLa cells assessed as inhibition of p27 pre-mRNA splicing between exon 1 and intron 2 at […] after 12 hrs by RT-PCR analysis. The data set is classed as cell-based.

For data set [8], the target named is T1, Splicing factor 3B subunit 3 (Homo sapiens). As to the kind of experiment: Binding affinity to SAP130 in human HeLa cells assessed as inhibition of beta-actin mRNA splicing at 100 ng/ml after 6 hrs by RT-PCR analysis. The data set is classed as cell-based. The gist of the method:
(§2)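 HeLa cells treated 6 h with 100 ng ml-1 SSA or methanol. Total RNA isolated with TRIzol and reverse transcribed with M-MLV reverse transcriptase. PCR primers designed to detect intron-containing transcripts.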

Data set [9] deals with HEK-293T. The data set can be described thus: Induction of intron translation of Myc-tagged p27 gene in HEK293T cells at 100 ng/ml for 14 hrs by Western blotting. The class given is functional, cell-based. To be noted: Homo sapiens. The gist of the method: (§3)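 HEK 293T cells transfected (Lipofectamine 2000) with the p27-int-HA reporter. Correct splicing yields p27-Myc; translated intron yields p27*-HA. Cells treated with or without SSA at 100 ng ml-1 for 14 h. Myc- and HA-tagged products detected by western blotting.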

Data set [10] deals with Cyclin-dependent kinase 2 (Homo sapiens) (UniProt P24941). The data set can be described thus: Induction of CDK2 in HEK293T cells transfected with FLAG-tagged p27 at 190 nM by Western blot analysis. The data set is classed as cell-based. To be noted: HEK-293T. The method in brief:
(§4)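 HEK 293T cells were transfected with pcDNA3.1, FLAG-p27 or FLAG-p27*, or were treated with MeOH, FR901464 (20, 200 nM) or SSA (190 nM). CDK2 was immunoprecipitated and its kinase activity read by autoradiography with histone H1 and (gamma-32P)ATP. Associated proteins were detected by western blotting.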

In data set [11] the test system is HeLa. The data set can be described thus: Induction of beta-tubulin expression in human HeLa cells at 100 ng/ml after 14 hrs by Western blotting. The class given is functional, cell-based.
Data set [12] deals with HeLa. The data set can be described thus: Induction of truncated p27 expression in SAP145-targeting siRNA-transfected human HeLa cells. The data set is classed as functional, cell-based. The method in brief:
(§5)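 HeLa cells transfected with siRNA against SAP155, SAP145 or SAP130 using DharmaFECT 1. Knockdown and the truncated p27* form detected by western blotting of cell extracts.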

For data set [13], the system named is HeLa. The data set can be described thus: Induction of truncated p27 expression in SAP155-targeting siRNA-transfected human HeLa cells. The class given is functional, cell-based. The gist of the method: as §5
Data set [14] deals with T1, Splicing factor 3B subunit 3 (Homo sapiens). As to the kind of experiment: Binding affinity to SAP130 assessed as inhibition of radio labeled beta-globin pre-mRNA splicing after 1 hr by autoradiography. The gist of the method: (§6)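 32P-labelled, m7G-capped in vitro-transcribed pre-mRNA substrate; beta-globin (exon 1 177 nt, intron 130 nt, exon 2 148 nt) or IgM (exon C3 154 nt, intron 107 nt, exon C4 119 nt). HeLa nuclear extract preincubated with SSA (19, 58, 95, 190 nM) or methanol for 1 h at 4 °C. Splicing then run 90 min at 30 °C in 20 µl. RNA resolved on denaturing urea-PAGE; autoradiography.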

For data set [15] the target is unchanged. As to the kind of experiment: Binding affinity to SAP130 in human HeLa cells assessed as inhibition of p27 mRNA splicing at 100 ng/ml after 6 hrs by RT-PCR analysis. The class given is cell-based. The gist of the method:
as §2

Data set [16] has the same target. As to the kind of experiment: Binding affinity to SAP130 in human HeLa cells assessed as inhibition of beta-tubulin mRNA splicing at 100 ng/ml after 6 hrs by RT-PCR analysis. The data set is classed as cell-based. The gist of the method:
as §2

For data set [17] the target is unchanged. As to the kind of experiment: Binding affinity to SAP130 in human HeLa cells assessed as inhibition of p27 pre-mRNA splicing between exon 1 and exon 2 at […] after 12 hrs by RT-PCR analysis. The class given is cell-based.
Data set [18] has as its system HeLa. The data set can be described thus: Induction of subcellular localization of SC35 in human HeLa cells at 100 ng/ml after 3 hrs. The class given is functional, cell-based. The method in brief:
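HeLa cells treated with SSA (100 ng ml-1, 3 h) or MeOH. Fixed in 3% formaldehyde, permeabilized with 1% Triton X-100, blocked with 5% FBS-PBS. Stained with anti-SC35 and an Alexa 488 anti-mouse secondary; fluorescence microscopy at 100×.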

Data set [19] has as its target Cyclin-dependent kinase 2 (Homo sapiens) (UniProt P24941). The data set can be described thus: Induction of CDK2 in HEK293T cells transfected with FLAG-tagged truncated p27 at 190 nM by Western blot analysis. Conditions: HEK-293T. The data set is classed as cell-based. The gist of the method: as §4
In data set [20] the test system is HeLa. As to the kind of experiment: Induction of subcellular localization of poly(A) RNA in human HeLa cells at 100 ng/ml after 3 hrs using digoxigenin-labeled oligo-Dt probe. The class given is functional, cell-based. The gist of the method: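 HeLa cells treated with SSA (100 ng ml-1, 3 h) or MeOH. Fixed in 3% formaldehyde 15 min; permeabilized with 0.5% Triton X-100 on ice. Hybridized at 42 °C with 3'-digoxigenin oligo-dT in 2× SSC, 20% formamide, 1 mg ml-1 tRNA, 10% dextran sulfate. Washed; detected with anti-digoxigenin then FITC anti-mouse IgG.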

For data set [21], the target named is T1, Splicing factor 3B subunit 3 (Homo sapiens). As to the kind of experiment: Binding affinity to SAP130 assessed as inhibition of radio labeled IgM pre-mRNA splicing after 1 hr by autoradiography. The gist of the method:
as §6

For data set [22], the system named is HEK-293T. The data set can be described thus: Induction of intron translation of HA-tagged truncated p27 gene in HEK293T cells at 100 ng/ml for 14 hrs. The class given is functional, cell-based. Conditions: Homo sapiens. The gist of the method:
as §3

The test system of data set [23] is SF3B1/SF3B2/SF3B3 (Homo sapiens). As to the kind of experiment: Displacement of Ac-SSA from SF3b SAP155/SAP145/SAP130 complex in human HeLa cells by competition binding assay.
Data set [24] concerns the target T1, Splicing factor 3B subunit 3 (Homo sapiens). The data set can be described thus: Binding affinity to SAP130 in human HeLa cells assessed as inhibition of FLAG-tagged beta globin splicing at 100 ng/ml after 12 hrs by RT-PCR analysis. The class given is cell-based.
Data set [25] has as its system HeLa. As to the kind of experiment: Induction of subcellular localization of SAP155 in SAP155-targeting siRNA-transfected human HeLa cells after 3 days. The data set is classed as functional, cell-based.
For data set [26], the system named is HeLa. As to the kind of experiment: Induction of truncated p27 expression in SAP130-targeting siRNA-transfected human HeLa cells. The class given is functional, cell-based. The method in brief:
as §5

The target of data set [27] is T1, Splicing factor 3B subunit 3 (Homo sapiens). The data set can be described thus: Binding affinity to SAP130 in human HeLa cells assessed as inhibition of IkappaBalpha pre-mRNA splicing between exon 1 and exon 4 at […] after 12 hrs by RT-PCR analysis. The class given is cell-based.

Activity calls are given as the source filed them. No cut-off for these calls is given here.

`CC(/C=C/C(=O)NO)=C\[C@@H](C)C(=O)c1ccc(N(C)C)cc1`: the result with HeLa [1], with HeLa [2] and with HeLa [3] was Active.

Regarding `CO[C@]1(C)C[C@@]2(CO2)[C@H](O)[C@@H](/C=C/C(C)=C/C[C@@H]2O[C@H](C)[C@H](NC(=O)/C=C\[C@H](C)OC(C)=O)C[C@@H]2C)O1`, the result (in the data set on HeLa [4]; in the data set on HeLa [5]; in data set [7]; with HEK-293T [9]; in the data set with HeLa [11]; with HeLa [12]) was Active. In addition, the outcome (in the data set with HeLa [13]; in data set [17]; with HeLa [18]; in the data set on HeLa [20]; in the data set with HEK-293T [22]; in data set [23]) was Active. The result (in [24]; in the data set with HeLa [25]; in the data set on HeLa [26]; in [27]) was Active. Besides, the half-life (in general, the time in which the quantity being followed falls by half) in data set [6] was determined as 6 min. In addition, the inhibition entry in [8], in data set [15], in data set [16] and in [21] was “Active” each time. Also, the result in data set [10] and in data set [19] was inactive. In addition, the Activity result in data set [14] was “Dose-dependent effect”.
